Here are results for 2 compounds from publication PMC3525873 (British Journal of Pharmacology, 2012).

The structures appear in SMILES notation. Where only a bound is given, the exact number is not on record here.

The target in experiment [1] is T1, TRPC3 (Homo sapiens, UniProt Q13507).
T1 sequence (Q13507 74-921 limits assumed): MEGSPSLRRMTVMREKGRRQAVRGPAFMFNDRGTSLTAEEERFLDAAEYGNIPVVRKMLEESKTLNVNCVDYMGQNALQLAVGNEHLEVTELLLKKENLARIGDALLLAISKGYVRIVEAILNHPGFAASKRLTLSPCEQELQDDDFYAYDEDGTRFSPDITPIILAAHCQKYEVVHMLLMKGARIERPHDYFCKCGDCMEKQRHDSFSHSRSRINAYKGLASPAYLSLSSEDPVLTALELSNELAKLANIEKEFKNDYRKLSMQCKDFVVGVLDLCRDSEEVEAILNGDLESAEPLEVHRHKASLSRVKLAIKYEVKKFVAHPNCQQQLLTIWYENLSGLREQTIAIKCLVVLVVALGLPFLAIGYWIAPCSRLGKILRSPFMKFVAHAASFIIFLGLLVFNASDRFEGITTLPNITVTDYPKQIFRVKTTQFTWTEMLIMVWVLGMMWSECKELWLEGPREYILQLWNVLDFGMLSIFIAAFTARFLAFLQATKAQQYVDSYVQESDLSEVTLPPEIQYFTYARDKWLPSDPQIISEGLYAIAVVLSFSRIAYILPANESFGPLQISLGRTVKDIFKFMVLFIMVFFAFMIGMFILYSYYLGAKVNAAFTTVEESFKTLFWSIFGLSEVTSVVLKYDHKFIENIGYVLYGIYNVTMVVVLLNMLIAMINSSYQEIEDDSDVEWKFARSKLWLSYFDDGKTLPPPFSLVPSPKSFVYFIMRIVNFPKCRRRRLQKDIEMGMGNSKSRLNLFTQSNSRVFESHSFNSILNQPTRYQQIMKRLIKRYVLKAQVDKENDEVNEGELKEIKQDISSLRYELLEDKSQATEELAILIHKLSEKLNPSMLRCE
The experiment can be described thus: Patch-clamp of TRPC3 currents in HEK293 cells transiently expressing TRPC3. It is filed as cell-based. (In patch-clamp work, channel activity is measured electrically.)

The subject of experiment [2] is RBL-2H3 cells. The experiment in a line: Degranulation assay. It counts as cell-based. As to conditions: ionomycin 0.4 μM. In a few lines:
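RBL-2H3 cells grown to confluency, washed in RBL-2H3 buffer with 2 mM CaCl2, all incubations at 37°C. Test compound (3 or 10 μM) for 15 min, then ionomycin 0.4 μM final for 30 min. Stopped with 0.4 M glycine (pH 10.7), A405 read. Untreated and 2% triton-lysed cells served as basal/maximal references. n = 3 passages.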

Experiment [3] concerns the target T2, TRPC6 (Mus musculus, UniProt Q61143).
T2 sequence (Q61143 1-930): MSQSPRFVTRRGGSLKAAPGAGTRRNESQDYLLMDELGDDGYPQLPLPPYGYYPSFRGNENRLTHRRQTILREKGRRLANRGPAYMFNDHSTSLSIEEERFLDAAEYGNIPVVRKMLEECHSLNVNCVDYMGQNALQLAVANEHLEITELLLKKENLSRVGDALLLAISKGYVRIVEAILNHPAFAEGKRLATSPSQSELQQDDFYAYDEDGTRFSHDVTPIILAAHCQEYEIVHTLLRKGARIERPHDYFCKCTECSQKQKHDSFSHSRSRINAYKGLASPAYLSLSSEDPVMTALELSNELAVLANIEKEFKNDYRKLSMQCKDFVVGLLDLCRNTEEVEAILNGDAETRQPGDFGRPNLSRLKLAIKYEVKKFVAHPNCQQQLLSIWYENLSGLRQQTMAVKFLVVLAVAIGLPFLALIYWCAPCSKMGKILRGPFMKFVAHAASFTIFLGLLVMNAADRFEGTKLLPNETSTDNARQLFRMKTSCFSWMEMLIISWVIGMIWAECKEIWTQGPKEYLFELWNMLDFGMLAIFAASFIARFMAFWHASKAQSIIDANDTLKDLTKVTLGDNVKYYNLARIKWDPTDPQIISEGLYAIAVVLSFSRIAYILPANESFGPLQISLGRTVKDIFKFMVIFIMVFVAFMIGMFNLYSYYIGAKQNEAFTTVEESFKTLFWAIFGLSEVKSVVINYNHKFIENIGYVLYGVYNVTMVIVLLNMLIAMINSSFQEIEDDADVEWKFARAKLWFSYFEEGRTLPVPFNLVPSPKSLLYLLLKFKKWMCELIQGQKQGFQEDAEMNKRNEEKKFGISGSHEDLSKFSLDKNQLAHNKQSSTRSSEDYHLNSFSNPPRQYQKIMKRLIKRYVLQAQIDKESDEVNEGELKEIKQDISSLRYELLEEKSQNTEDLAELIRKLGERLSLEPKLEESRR
The experiment can be described thus: Fura-2 Ca2+ entry in HEK293 cells overexpressing GFP-TRPC6. It counts as cell-based, murine.

Experiment [4] addresses T1, TRPC3. It counts as cell-based. As to conditions: TRPC3 ROCE vs RBL-2H3 SOCE.

On to `O=C(Nc1ccc(-n2nc(C(F)(F)F)cc2C(F)(F)F)cc1)c1ccncc1F` [Pyr6, N-(4-(3,5-bis(trifluoromethyl)-1H-pyrazole-1-yl)phenyl)-3-fluoroisonicotinamide], for which, in experiment [1] (3 μM, percent of control), the TRPC3 currents remaining worked out at 52%. The “Effect on ionomycin-initiated degranulation” value in experiment [2] (3 μM) is on record as “substantially reduced degranulation”; in experiment [2] (10 μM) it was “suppressed responses down to basal levels”. The compound also registered an IC50 in experiment [3] greater than 10 µM.
Take `Cc1ccc(S(=O)(=O)Nc2ccc(-n3nc(C(F)(F)F)cc3C(F)(F)F)cc2)cc1` [Pyr10, N-(4-(3,5-bis(trifluoromethyl)-1H-pyrazole-1-yl)phenyl)-4-methylbenzenesulfonamide]: the “Selectivity for TRPC3-ROCE as compared with the SOCE model, orders of magnitude” value in experiment [4] is reported as 1.25 OM. The “Selectivity for TRPC3-ROCE as compared with the SOCE model” value in experiment [4] (ratio of IC50 values) is recorded as 18 fold. For the same compound, the “Effect on TRPC3 Ca2+ entry-mediating conductance” value in experiment [1] (3 μM pre-incubation, carbachol) is “eliminated TRPC3 currents”. Further, in experiment [1] (3 μM, OAG 100 μM), the “Effect on OAG-induced TRPC3 membrane currents” value is “potently blocks DAG-mediated TRPC3 membrane currents”. Besides, the concentration for half-maximal inhibition (IC50) in experiment [3] is greater than 10 µM.

The term IC50 denotes the concentration needed to halve the response being measured. Lower therefore signals inhibition by little substance.
